The values that follow come from ChEMBL document CHEMBL1147580, “Antihyperglycemic activity of 2-methyl-3,4,5-triaryl-1H-pyrroles in SLM and STZ models” (2004).

Activity calls are given as the source filed them. The rule behind the calls is not given here.

For assay [1], the system named is Rattus norvegicus. Kind of assay: In vivo anti-hyperglycaemic activity of compound in rat sucrose(100 mg/kg, oral gavage) loaded model (SLM) at 100 mg/kg dose. The format is functional. The procedure, abridged:
(§1)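 Overnight-fasted male Sprague–Dawley rats, five per group, were bled at baseline and then given the compound at 100 mg/kg by oral gavage. Sucrose (10 gm/kg) was loaded 30 min later. Blood glucose was taken at 30, 60, 90 and 120 min after the load, and % fall was calculated by the AUC method. Values are means of three experiments.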

Assay [2] deals with Rattus norvegicus. The assay is described as follows: In vivo anti-hyperglycaemic activity of compound in rat streptozotocin(60 mg/kg, ip) model (STZ) at 100 mg/kg dose.
For assay [3], the system named is Rattus norvegicus. Kind of assay: In vivo anti-hyperglycaemic activity of compound in rat sucrose(100 mg/kg, oral gavage) loaded model (SLM) at 100 mg/kg dose; NA = not active. The format is functional, organism-based. On the set-up: dose 100 mg/kg. In a few lines:
as §1

In the case of `COc1ccc(-c2c(C)[nH]c(-c3ccccc3)c2-c2ccccc2)cc1OC`, the Blood sugar lowering in the assay with Rattus norvegicus [1] was 27.8%; in the assay with Rattus norvegicus [2] it was 28.6%.
Turning to `COc1ccc(-c2c(C)[nH]c(-c3ccccc3)c2-c2ccccc2)c(OC)c1`, the Blood sugar lowering in the assay on Rattus norvegicus [1] came out at 20.3%.
For the compound `Cc1[nH]c(-c2ccc(Cl)cc2)c(-c2ccc(Cl)cc2)c1-c1ccccc1F`, the Blood sugar lowering result in the assay on Rattus norvegicus [3] was “inactive”.
Consider `Cc1[nH]c(-c2ccccc2)c(-c2ccccc2)c1-c1cccc(C(F)(F)F)c1`, for which the Blood sugar lowering in the assay with Rattus norvegicus [1] came to 40.8%; in the assay on Rattus norvegicus [2] it was 25.1%.
Take `COc1ccc(-c2[nH]c(C)c(-c3ccc(F)cc3)c2-c2ccc(OC)cc2)cc1`: in the assay with Rattus norvegicus [1], the Blood sugar lowering is 14.7%.
`c1ccc(-c2nc(-c3ccccc3)c(-c3ccccc3)nc2-c2ccccc2)cc1` had a Blood sugar lowering with Rattus norvegicus [1] of 21.9%.
As to `Cc1[nH]c(-c2ccccc2)c(-c2ccccc2)c1-c1ccccc1F`, the Blood sugar lowering result in the assay on Rattus norvegicus [3] was “inactive”.
As for `Cc1[nH]c(-c2ccccc2)c(-c2ccccc2)c1-c1ccc(F)cc1`, the Blood sugar lowering came out at 49.7% with Rattus norvegicus [1] and 34.7% in the assay with Rattus norvegicus [2].
In the case of `Cc1[nH]c(-c2cccc(Cl)c2)c(-c2cccc(Cl)c2)c1-c1ccc(F)cc1`, the Blood sugar lowering result with Rattus norvegicus [3] is “inactive”.
The same measure, in the same setting: the value for `Cc1[nH]c(-c2ccc(Cl)cc2)c(-c2ccc(Cl)cc2)c1-c1ccc(F)cc1` was “inactive”.
